According to article PMC3921891 (European journal of pharmacology, 2010):
“Also recorded” adds a separate entry of the source. Where two headings read alike, the source gives them in different places. Marks after values point to notes of the source that are not given here.

Columns and labels:
[1] = tested on: ERK (p42/p44 MAP kinase) in NCI-H1299 cells transfected with NMB receptor; test: ERK tyrosine phosphorylation, Western blot; type: cell-based, human; conditions: abstract statement
How it was run: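 Monolayers of NCI-H1299 cells with transfected NMB receptor were held in SIT medium 3 h. Inhibitors or anti-growth-factor antibodies (5 µg/ml) were given for 30 min, then 0.1 µM NMB or BA1 for 2 min. Lysate (20 µg) was run on 4–20% gels and blotted with anti-phospho-ERK, with anti-ERK or anti-tubulin as loading controls. Detection was by ECL with densitometry.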

[2] = tested on: EGF receptor in NCI-H1299 cells; test: EGF receptor tyrosine phosphorylation, Western blot, NCI-H1299 cells; type: cell-based, human
[3] = tested on: NCI-H1299 cells; test: MTT proliferation assay, NCI-H1299; type: cell-based, human
[4] = tested on: NCI-H1299 cells; test: Clonogenic assay, NCI-H1299; type: cell-based, human
[5] = tested on: EGF receptor in NCI-H1299 cells transfected with NMB receptor; type: cell-based, human; conditions: for effect of PP2 / GM6001 on NMB-induced EGF receptor transactivation: 10 µM inhibitor, densitometry of 3 experiments (Fig. 3B, C)
How it was run: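 NCI-H1299 cells expressing transfected NMB receptor, grown to a monolayer, held in SIT medium 3 h. Inhibitors were added 30 min before stimulation with 0.1 µM NMB or BA1 for 2 min. Cells were lysed. 400 µg protein was immunoprecipitated overnight at 4°C with anti-phosphotyrosine, run on 4–20% SDS-PAGE and blotted with anti-EGF receptor. Alternatively, 20 µg extract was probed with anti-PY1068-EGF receptor. Detection was by ECL with densitometry.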

[6] = tested on: reactive oxygen species in NCI-H1299 cells; test: Reactive oxygen species; type: cell-based, human; conditions: for effect on BA1-induced reactive oxygen species / effect on basal reactive oxygen species: PP2 10 µM, GM6001 10 µM; for effect on BA1-induced reactive oxygen species / effect on H2O2-induced reactive oxygen species: NAC (5 mM), data not shown; for % Fluorescence Intensity, inhibitor alone (basal): PP2 10 µM or GM6001 (10 µM); for effect on basal reactive oxygen species: inhibitor alone
[7] = tested on: TGFα release from NCI-H1299 cells; test: TGFα release, TGFα immunoassay; type: cell-based, human; conditions: inhibitor pretreatment, NMB 100 nM
[8] = tested on: GRP receptor; conditions: ref Jensen et al., 2008; Ashwood et al., 1998; cited from earlier work
[9] = tested on: NMB receptor; conditions: ref Jensen et al., 2008; Ashwood et al., 1998; cited from earlier work
[10] = tested on: lung cancer cells; conditions: in vitro; ref Witta et al., 2006; Ono et al., 2004; Janmaat et al., 2003; cited from earlier work
[11] = tested on: NSCLC patients; conditions: particularly a subgroup with EGF receptor mutations; no reference given; cited from earlier work
[12] = Tiron 5 mM, None = 100 ± 7, mean ± S.D. of 6 determinations

Compound: COc1cc2ncnc(Nc3cccc(Cl)c3)c2cc1OC [AG1478, N-(3-Chlorophenyl)-6,7-dimethoxy-4-quinazolinamine]
- effect on EGF receptor transactivation or ERK tyrosine phosphorylation caused by NMB-like peptides [1]: inhibited
- effect on NMB-induced EGF receptor tyrosine phosphorylation ([2]; AG1478 10 µg/ml, data not shown): inhibited

Compound: C[C@@](Cc1c[nH]c2ccccc12)(NC(=O)Nc1ccc([N+](=O)[O-])cc1)C(=O)NCC1(c2ccccn2)CCCCC1 [PD168368]
- effect of 3 µM PD168368 on the gefitinib dose response curve ([3]; 3 µM PD168368, relative to no additions): shifted to the left
- effect of PD168368 alone on proliferation ([3]; PD168368 alone, mean of 8 determinations (Fig. 5A)): inhibited the proliferation of NCI-H1299 cells in a dose-dependent manner
- effect of PD168368 on the gefitinib dose-response curve ([3]; increasing concentrations of PD168368 with gefitinib (Fig. 5A)): progressive shift to the left of the gefitinib dose-response curve
- effect on colony formation ([4]; 0.3 µM PD168368, 2 weeks (Fig. 5B2)): had little effect on colony formation
- effect on EGF receptor transactivation or ERK tyrosine phosphorylation caused by NMB-like peptides [1]: inhibited
- effect on BA1-induced EGF receptor tyrosine phosphorylation ([5]; 1 µM antagonist, 30 min pretreatment, 100 nM BA1, 4 experiments (Fig. 1D)): significantly reversed
- effect on NMB-induced EGF receptor transactivation ([5]; data not shown): antagonized the ability of NMB to cause EGF receptor transactivation

Compound: bombesin
- tyrosine phosphorylation of the 170 kDa EGF receptor ([2]; native NCI-H1299 cells, 0.1 µM (Fig. 1A)): caused tyrosine phosphorylation of the 170 kDa EGF receptor
- increase in EGF receptor tyrosine phosphorylation ([2]; native NCI-H1299 cells, 0.1 µM, 2 min, densitometry analysis of 4 experiments (Fig. 1B)): 1.4 fold

Compound: CC(=O)N[C@@H](CS)C(=O)O [NAC, N-acetylcysteine]
- effect on BA1-induced reactive oxygen species [6]: reduced
- effect on H2O2-induced reactive oxygen species ([6]; Tiron 5 mM): reduced
- effect of NAC on NMB-induced EGF receptor tyrosine phosphorylation ([5]; 5 mM NAC pretreatment, NMB 0.1 µM, 4 experiments (Fig. 4A, B)): inhibited

Compound: COc1cc2ncnc(Nc3ccc(Oc4ccccc4)cc3)c2cc1OC [PP2, 4-(4’-Phenoxyanilino)-6,7-dimethoxyquinzoline,6,7-Dimethoxy-N(4-phenoxyphenyl)-4-quinazolinamine]
- effect on BA1-induced reactive oxygen species [6]: inhibited the increase in reactive oxygen species
- % Fluorescence Intensity, inhibitor alone (basal) [6, 12]: 93 ± 5%
- effect on basal reactive oxygen species ([6]; Tiron 5 mM): had little effect
- effect on NMB-induced TGFα secretion [7]: reversed
- effect of PP2 / GM6001 on NMB-induced EGF receptor transactivation [5]: markedly inhibited; also recorded: reduced significantly

Compound: COc1ccc(C2(CNC(=O)[C@](C)(Cc3c[nH]c4ccccc34)NC(=O)Nc3ccc([N+](=O)[O-])cc3)CCCCC2)nc1 [PD176252]
- affinity for GRP receptor [8]: high affinity
- affinity for NMB receptor [9]: high affinity

Compound: COc1cc2ncnc(Nc3ccc(F)c(Cl)c3)c2cc1OCCCN1CCOCC1 [gefitinib]
- effect on proliferation at 1 and 3 µg/ml ([3]; gefitinib 1 and 3 µg/ml): having no effect
- variation of sensitivity of lung cancer cells to gefitinib [10]: up to 2700 fold
- effect on colony number and size ([4]; 1 µg/ml gefitinib, 2 weeks (Fig. 5B3)): slightly reduced colony number and size
- effect on EGF receptor transactivation or ERK tyrosine phosphorylation caused by NMB-like peptides [1]: inhibited
- NSCLC patients responding [11]: 10%

Compound: OO [H2O2]
- generation of reactive oxygen species ([6]; BA1 0.1 µM, NMB 0.1 µM or H2O2 10 µM): significantly increased
- % Fluorescence Intensity, stimulus alone ([6]; NMB 0.1 µM, H2O2 10 µM or BA1 0.1 µM, 2 hour, None = 100 ± 7, mean ± S.D. of 6 determinations, P < 0.01): 589 ± 60 ^b %

Compound: O=S(=O)(O)c1cc(O)c(O)c(S(=O)(=O)O)c1 [Tiron]
- effect on NMB-induced reactive oxygen species ([6]; Tiron 5 mM): greatly reduced
- % Fluorescence Intensity, inhibitor + H2O2 ([6]; Tiron 5 mM 30 min prior to H2O2 10 µM, 2 hour, mean ± S.D. of 6 determinations, P < 0.01): 200 ± 14 ^b %
- % Fluorescence Intensity, inhibitor + NMB ([6]; Tiron 5 mM 30 min prior to NMB 0.1 µM, 2 hour, mean ± S.D. of 6 determinations): 92 ± 9%
- % Fluorescence Intensity, inhibitor alone (basal) [6, 12]: 82 ± 11%
- effect on H2O2-induced reactive oxygen species ([6]; Tiron 5 mM): greatly reduced
- effect on basal reactive oxygen species ([6]; Tiron 5 mM): had little effect
- effect of Tiron on NMB-induced EGF receptor transactivation ([5]; 10 mM Tiron (Fig. 4D)): significantly inhibited
- effect of Tiron on NMB-induced EGF receptor transactivation ([5]; 0.1 or 1 mM Tiron (Fig. 4C, D)): had little effect
- effect of Tiron on NMB-induced EGF receptor transactivation, dose dependence ([5]; 0.1 to 10 mM Tiron (Fig. 4C)): inhibited in a dose-dependent manner

Compound: CNC(=O)[C@H](Cc1c[nH]c2ccccc12)NC(=O)[C@@H](CC(=O)NO)CC(C)C [GM6001, (R)-N4-Hydroxy-N1-[(S)-2-(1H–indol-3-yl)-1-methylcarbamoyl-ethyl]-2-isobutyl-succinamide]
- effect on BA1-induced reactive oxygen species [6]: inhibited the increase in reactive oxygen species
- % Fluorescence Intensity, inhibitor alone (basal) [6, 12]: 94 ± 4%
- effect on basal reactive oxygen species ([6]; Tiron 5 mM): had little effect
- effect on NMB-induced TGFα secretion [7]: reversed
- effect of PP2 / GM6001 on NMB-induced EGF receptor transactivation [5]: markedly inhibited
- effect of PP2 / GM6001 on NMB-induced EGF receptor transactivation ([5]; listed as GM60001): reduced significantly
